We go through three molecules from ChEMBL document CHEMBL5385967, “Nitrogen-containing andrographolide derivatives with multidrug resistance reversal effects in cancer cells” (RSC Med Chem, 2024).

For series [1], the system named is L5178Y. Nature of the series: Antiproliferative activity against mouse L5178Y cells assessed as reduction in cell viability incubated for 72 hrs by MTT assay. The series is classed as functional, cell-based. Summed up: (§1)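 Parental L5178Y or human ABCB1-transfected L5178Y MDR subline kept under 60 ng mL−1 colchicine selection; McCoy's 5A, 10% heat-inactivated horse serum, 37 °C. 6 × 10^3 cells/well exposed to 2-fold serial dilutions from 100 μM for 72 h. MTT 4 h, SDS overnight, OD 540/630 nm. Triplicate; IC50 from curve fitting, mean ± SD.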
A general note: Tetrazolium assays rely on reduction of a dye to a coloured formazan, in cell work by metabolically active cells.

Series [2] concerns L5178Y. Put plainly: Reversal of multidrug resistance in multidrug resistant mouse L5178Y cells transfected with human ABCB1 assessed as reduction in cell viability incubated for 72 hrs by MTT assay. The series is classed as functional, cell-based. In outline: as §1
Series [3] in a line: Resistance ratio of IC50 for antiproliferative activity against multidrug resistant mouse L5178Y cells transfected with human ABCB1 to IC50 for antiproliferative activity against mouse L5178Y cells. The series is classed as functional. In outline: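 RR = IC50(MDR)/IC50(PAR), IC50s from the 72 h MTT assay: 2-fold dilutions from 100 μM, 6 × 10^3 cells/well, triplicate. Collateral sensitivity taken as RR < 0.5; RR < 1 counted as selectivity toward resistant cells.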

Series [4] concerns the target T1, ATP-dependent translocase ABCB1 (Homo sapiens, UniProt P08183). Nature of the series: Modulation of human P-gp transfected in mouse L5178Y cells assessed as change in Rhodamine-123 efflux by measuring fluorescence activity ratio at 2 uM pretreated for 10 mins followed by Rhodamine-123 challenge for 20 mins by flow cytometry relative to parental mouse L5178Y cells. Type of series: cell-based. The following applies: 0.5 h, time 30 min. In outline:
(§2)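 PAR and MDR cells at 2 × 10^6 cells/mL in serum-free McCoy's 5A. Compound given 10 min at room temperature, then rhodamine-123 (5.2 μM final) for 20 min at 37 °C. Washed twice, resuspended in PBS, mean FL-1 read by flow cytometry. FAR = (MDR treated/untreated)/(PAR treated/untreated). Verapamil 20 μM positive control, DMSO 2% solvent control.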
For orientation: A flow cytometer gives signals particle by particle.

Series [5] addresses T1, ATP-dependent translocase ABCB1. Nature of the series: Modulation of human P-gp transfected in mouse L5178Y cells assessed as change in Rhodamine-123 efflux by measuring fluorescence activity ratio at 0.2 uM pretreated for 10 mins followed by Rhodamine-123 challenge for 20 mins by flow cytometry relative to parental mouse L5178Y cells. The series is classed as cell-based. The following applies: 0.5 h, time 30 min. In outline: as §2

The test system of series [6] is L5178Y. Put plainly: Synergistic antiproliferative activity against multidrug resistant mouse L5178Y cells transfected with human ABCB1 assessed as combination index incubated for 72 hrs in presence of doxorubicin by MTT assay. Type of series: functional. In outline: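 Checkerboard in MDR cells, 6 × 10^3 cells/well. Doxorubicin in serial dilutions from 8.6 μM, crossed with modifier dilutions whose start level was set from its IC50. 72 h at 37 °C under CO2, growth read by MTT. Curves fitted by the median-effect equation; CI reported at 50% inhibition, mean ± SD.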

Molecules are shown by their SMILES.

T1 sequence (P08183 whole entry): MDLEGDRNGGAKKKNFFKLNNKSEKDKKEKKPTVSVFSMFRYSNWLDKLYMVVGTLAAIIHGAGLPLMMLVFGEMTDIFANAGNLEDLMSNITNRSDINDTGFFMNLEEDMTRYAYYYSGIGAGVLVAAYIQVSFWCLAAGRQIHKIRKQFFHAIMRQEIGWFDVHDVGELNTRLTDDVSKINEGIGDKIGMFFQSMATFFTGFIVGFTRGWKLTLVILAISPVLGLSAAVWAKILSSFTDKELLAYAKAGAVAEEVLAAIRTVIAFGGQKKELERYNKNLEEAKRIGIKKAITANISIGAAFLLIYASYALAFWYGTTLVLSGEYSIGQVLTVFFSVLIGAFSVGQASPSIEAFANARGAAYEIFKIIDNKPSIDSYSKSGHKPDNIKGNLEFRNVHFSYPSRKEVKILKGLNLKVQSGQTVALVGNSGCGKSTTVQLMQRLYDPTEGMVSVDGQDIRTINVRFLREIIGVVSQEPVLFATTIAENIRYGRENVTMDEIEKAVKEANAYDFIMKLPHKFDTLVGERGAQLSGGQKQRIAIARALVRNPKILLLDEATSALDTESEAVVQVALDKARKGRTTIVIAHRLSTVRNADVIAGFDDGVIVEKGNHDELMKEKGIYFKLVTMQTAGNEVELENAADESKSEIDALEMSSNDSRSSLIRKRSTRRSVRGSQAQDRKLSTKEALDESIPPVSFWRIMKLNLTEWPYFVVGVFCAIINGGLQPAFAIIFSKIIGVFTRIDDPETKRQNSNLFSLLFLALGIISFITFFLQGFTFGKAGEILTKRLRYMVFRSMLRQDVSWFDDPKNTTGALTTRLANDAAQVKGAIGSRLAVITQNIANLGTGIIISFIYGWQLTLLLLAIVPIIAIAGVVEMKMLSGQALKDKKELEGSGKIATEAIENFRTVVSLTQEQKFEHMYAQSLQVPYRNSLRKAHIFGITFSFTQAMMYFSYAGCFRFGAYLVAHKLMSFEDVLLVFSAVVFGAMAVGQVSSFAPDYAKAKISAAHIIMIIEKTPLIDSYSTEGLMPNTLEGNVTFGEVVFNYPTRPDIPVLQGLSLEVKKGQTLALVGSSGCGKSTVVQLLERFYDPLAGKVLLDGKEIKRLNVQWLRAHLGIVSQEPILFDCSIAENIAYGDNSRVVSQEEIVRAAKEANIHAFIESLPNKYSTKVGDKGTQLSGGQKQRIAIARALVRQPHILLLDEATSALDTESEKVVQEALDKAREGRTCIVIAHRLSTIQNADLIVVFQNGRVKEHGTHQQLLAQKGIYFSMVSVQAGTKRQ

Consider `C=C1CC[C@@H]2[C@](C)(COC(C)=O)[C@H](OC(C)=O)CC[C@@]2(C)[C@@H]1C[C@H](NNC(=O)c1ccco1)C1=CCOC1=O`, for which the IC50 (commonly the concentration at which inhibition is half-maximal) turned out to be 11.1 µM with L5178Y [1] and 15.3 µM in the series on L5178Y [2]. In addition, the results for the Ratio in series [3], in series [4] and in series [5] were 1.38, 4.28 and 2.32, respectively. Further, in the series on L5178Y [6], the CI was below 1.

Consider `C=C1CC[C@@H]2[C@](C)(COC(C)=O)[C@H](OC(C)=O)CC[C@@]2(C)[C@@H]1C[C@H](NNC(=O)c1cccnc1)C1=CCOC1=O`, for which the IC50 came out at 12.5 µM in the series with L5178Y [1] and 11.8 µM in the series with L5178Y [2]. Besides, the Ratio in series [3] amounted to 0.94; in series [4], 0.32; in series [5], 0.49. Besides, the CI in the series on L5178Y [6] was below 1.

As for `C=C1CC[C@@H]2[C@](C)(COC(C)=O)[C@H](OC(C)=O)CC[C@@]2(C)[C@@H]1C[C@H](NNC(=O)c1cccs1)C1=CCOC1=O`, the IC50 is 15.5 µM in the series on L5178Y [1] and 15 µM in the series with L5178Y [2]. Further, the results for the Ratio in series [3], in series [4] and in series [5] were 0.96, 1.89 and 0.54, respectively. Besides, the CI in the series on L5178Y [6] is given as below 1.
